From ChEMBL document CHEMBL3603823, “Ethylenedioxy homologs of N-methyl-(3,4-methylenedioxyphenyl)-2-aminopropane (MDMA) and its corresponding cathinone analog methylenedioxymethcathinone: Interactions with transporters for serotonin, dopamine, and norepinephrine” (Bioorg Med Chem, 2015)

Columns and labels:
Type in all cases: subcellular
[1] = target: Sodium-dependent serotonin transporter (Rattus norvegicus, UniProt P31652); experiment: Binding affinity to SERT in Sprague-Dawley rat brain synaptosomes assessed as induction of [3H]5-HT release by liquid scintillation counting method
Procedure, shortened: (§1)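 Rat synaptosomes with 1 μM reserpine in all buffers; SERT and NET from whole brain minus caudate and cerebellum (900 μg/mL protein), DAT from caudate (90 μg/mL). Preloaded 1 h in Krebs-phosphate buffer with 5 nM [3H]5-HT (SERT) or 9 nM [3H]MPP+ (NET, DAT), with unlabeled blockers of competing transporters. Eight-point curves, 10–10,000 nM, triplicate, 3 occasions. Filtration, scintillation counting; EC50 by non-linear regression.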

[2] = target: Sodium-dependent dopamine transporter (Rattus norvegicus, UniProt P23977); experiment: Binding affinity to DAT in Sprague-Dawley rat brain synaptosomes assessed as induction of [3H]MPP+ release by liquid scintillation counting method; procedure, shortened: as §1
[3] = Binding affinity to NET in Sprague-Dawley rat brain synaptosomes assessed as induction of [3H]MPP+ release by liquid scintillation counting method; procedure, shortened: as §1
[4] = target: Sodium-dependent serotonin transporter (Rattus norvegicus) (UniProt P31652); experiment: Binding affinity to SERT in Sprague-Dawley rat brain synaptosomes assessed as induction of [3H]5-HT release by liquid scintillation counting method relative to control
Procedure, shortened: (§2)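 Release measured in rat synaptosomes preloaded 1 h with 5 nM [3H]5-HT (SERT) or 9 nM [3H]MPP+ (NET, DAT), with reserpine and unlabeled blockers; test drug 10–10,000 nM. Efficacy is % of maximal release, defined as release by tyramine: 100 μM for SERT, 10 μM for DAT and NET. Filtration and scintillation counting; n = 3–4 experiments in triplicate.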

[5] = target: Sodium-dependent dopamine transporter (Rattus norvegicus) (UniProt P23977); experiment: Binding affinity to DAT in Sprague-Dawley rat brain synaptosomes assessed as induction of [3H]MPP+ release by liquid scintillation counting method relative to control; procedure, shortened: as §2
Rattus norvegicus [6] = species: Rattus norvegicus; experiment: Binding affinity to NET in Sprague-Dawley rat brain synaptosomes assessed as induction of [3H]MPP+ release by liquid scintillation counting method relative to control; procedure, shortened: as §2
Rattus norvegicus [7] = species: Rattus norvegicus; experiment: Selectivity index, ratio of EC50 for DAT in Sprague-Dawley rat brain synaptosomes to EC50 for SERT in Sprague-Dawley rat brain synaptosomes
Rattus norvegicus [8] = species: Rattus norvegicus; experiment: Selectivity index, ratio of EC50 for NET in Sprague-Dawley rat brain synaptosomes to EC50 for SERT in Sprague-Dawley rat brain synaptosomes

Sequence of Sodium-dependent serotonin transporter (P31652 whole entry): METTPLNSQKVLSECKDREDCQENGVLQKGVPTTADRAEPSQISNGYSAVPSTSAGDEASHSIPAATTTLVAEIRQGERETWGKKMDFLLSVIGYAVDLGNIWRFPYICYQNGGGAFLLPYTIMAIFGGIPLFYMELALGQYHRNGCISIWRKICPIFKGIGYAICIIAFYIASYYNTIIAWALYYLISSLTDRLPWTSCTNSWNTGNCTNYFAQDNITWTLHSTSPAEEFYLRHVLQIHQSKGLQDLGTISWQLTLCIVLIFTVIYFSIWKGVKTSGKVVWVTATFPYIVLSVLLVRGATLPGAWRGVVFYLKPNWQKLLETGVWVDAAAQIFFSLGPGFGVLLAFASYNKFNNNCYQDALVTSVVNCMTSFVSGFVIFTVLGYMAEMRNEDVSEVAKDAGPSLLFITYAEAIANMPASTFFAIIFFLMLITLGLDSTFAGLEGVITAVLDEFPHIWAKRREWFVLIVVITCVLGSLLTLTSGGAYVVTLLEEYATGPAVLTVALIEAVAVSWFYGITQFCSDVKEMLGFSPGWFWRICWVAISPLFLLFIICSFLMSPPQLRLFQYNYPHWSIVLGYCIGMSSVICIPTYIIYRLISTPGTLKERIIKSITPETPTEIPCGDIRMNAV
Sequence of Sodium-dependent serotonin transporter (Rattus norvegicus) (P31652 whole entry): as above
Sequence of Sodium-dependent dopamine transporter (P23977 whole entry): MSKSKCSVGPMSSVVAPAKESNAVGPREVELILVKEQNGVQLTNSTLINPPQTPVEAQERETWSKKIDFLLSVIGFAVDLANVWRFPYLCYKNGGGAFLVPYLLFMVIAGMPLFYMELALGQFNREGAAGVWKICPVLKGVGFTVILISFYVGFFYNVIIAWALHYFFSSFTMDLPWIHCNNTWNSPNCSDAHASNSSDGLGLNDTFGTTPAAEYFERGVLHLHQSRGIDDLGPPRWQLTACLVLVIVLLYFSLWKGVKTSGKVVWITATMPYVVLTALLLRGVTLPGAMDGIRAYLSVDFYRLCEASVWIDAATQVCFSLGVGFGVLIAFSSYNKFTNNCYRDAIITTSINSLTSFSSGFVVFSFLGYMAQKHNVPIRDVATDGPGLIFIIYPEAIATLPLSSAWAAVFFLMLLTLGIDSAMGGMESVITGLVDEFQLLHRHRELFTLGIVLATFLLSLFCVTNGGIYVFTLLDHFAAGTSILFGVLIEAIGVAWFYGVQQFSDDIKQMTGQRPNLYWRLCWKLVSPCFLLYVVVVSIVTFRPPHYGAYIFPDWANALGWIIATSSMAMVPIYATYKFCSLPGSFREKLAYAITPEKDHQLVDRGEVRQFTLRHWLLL
Sequence of Sodium-dependent dopamine transporter (Rattus norvegicus) (P23977 whole entry): as above

Compound | EC50 [1] [nM] | EC50 [2] [nM] | EC50 [3] [nM] | %max [4] [%] | %max [5] [%] | %max (Rattus norvegicus [6]) [%] | Ratio EC50 (Rattus norvegicus [7]) | Ratio EC50 (Rattus norvegicus [8])
CN[C@@H](C)Cc1ccc2c(c1)OCCO2 | 91 | 276 | 239 | 96 | 103 | 94 | – | –
CN[C@H](C)Cc1ccc2c(c1)OCCO2 | 573 | 14600 | 1950 | 97 | 106 | 85 | – | –
CNC(C)Cc1ccc2c(c1)OCCO2 (racemic) | 117 | 597 | 325 | 102 | 108 | 91 | 6 | 3
CNC(C)C(=O)c1ccc2c(c1)OCCO2 (racemic) | 347 | 496 | 327 | 105 | 105 | 84 | – | –
CNC(C)C(=O)c1ccc2c(c1)OCO2 (racemic) [METHYLONE] | 242 | 133 | 152 | – | – | – | – | –
CNC(C)Cc1ccc2c(c1)OCO2 (racemic) [MIDOMAFETAMINE] | 61 | 75 | 72 | 98 | 99 | 95 | – | –
